# Results from ChEMBL document CHEMBL5715960, “Epigenetic Co-Deregulation of EZH2/TET1 is a Senescence-Countering, Actionable Vulnerability in Triple-Negative Breast Cancer” (Theranostics, 2019).
# Activity calls are given as the source filed them. The calls are words filed in the database; no cut-off is given here.
# Legend:
# MDA-MB-436 [1] = assay: Induction of cell cycle arrest in human MDA-MB-436 cells assessed as accumulation of cells at G1 phase measured at 2 uM by BrdU/PI staining based flow cytometric analysis (reference value: 48.3%); type: functional
# BT-474 [2] = assay: Upregulation of CDKN1A gene in human BT-474 cells at 2 uM by qRT-PCR analysis; type: functional, cell-based
# How it was run: (§1)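 Relative transcript levels measured by qRT-PCR in cells treated with 2 µM inhibitor, normalised to DMSO-treated control cells. Triplicate experiments unless stated otherwise; mean ± SD reported; unpaired two-tailed Student's t-test at p < 0.05.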
# SK-BR-3 = assay: Cytotoxicity against human SK-BR-3 cells assessed as increase in cell death at 10 uM for 2 days by Guava viacount assay; type: toxicity, cell-based; details: sk-br-3, 48 h, time 2 day
# How it was run: (§2)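 Cells plated at 2 × 10^4 (24-well) or 1 × 10^5 (12-well), exposed to a range of GSK343 concentrations for 2 days against DMSO solvent control; cell number and viability read by Guava ViaCount flow cytometry, relative to DMSO. Triplicate; mean ± SD.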
# MDA-MB-231 [3] = assay: […] in human MDA-MB-231 cells xenografted in Crl:NU-Foxn1-nu/nu mouse […] administered at 5 mg/kg, ip in presence of adriamycin treated for 21 days by SA-beta-gal staining analysis; type: functional, organism-based; details: time 21.0 day
# How it was run: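 SA-β-gal staining of xenograft tumors. Twice-weekly intraperitoneal GSK343 5 mg/kg, adriamycin 1 mg/kg, the combination, or DMSO, started at a tumor volume of about 50 mm3 and continued for 21 days.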
# MCF7 [4] = assay: Effect on human MCF7 cells assessed as increase in TET2 transcription by qRT-PCR analysis; type: functional, cell-based
# How it was run: (§3)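 qRT-PCR of TET1, TET2 and TET3 transcripts in breast cancer cells exposed to GSK343 (2 µM unless otherwise indicated), shown relative to DMSO-treated cells. Mean ± SD, triplicate unless stated.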
# MDA-MB-231 [5] = assay: Effect on human MDA-MB-231 cells assessed as increase in TET1 transcription by qRT-PCR analysis; type: functional, cell-based; how it was run: as §3
# MDA-MB-231 [6] = assay: Upregulation of CDKN1A gene in human MDA-MB-231 cells at 2 uM by qRT-PCR analysis; type: functional, cell-based; how it was run: as §1
# MDA-MB-231 [7] = assay: In vivo activation of p53 expression in Crl:NU-Foxn1-nu/nu mouse xenografted with human MDA-MB-231 cells at 5 mg/kg, ip in presence of adriamycin treated for 21 days; type: functional, organism-based; details: time 21.0 day
# MDA-MB-231 [8] = assay: Antiproliferative activity in human MDA-MB-231 cells assessed as increase in SA-beta-gal positive cells at 2 uM for 5 days by SA-beta-gal staining analysis; type: functional, cell-based; details: time 5.0 day
# How it was run: (§4)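 GSK343 2 µM or DMSO for 5 days, then chromogenic SA-β-gal staining and counting of positive cells. Triplicate; mean ± SD.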
# MDA-MB-436 [9] = assay: Upregulation of TET1 in human MDA-MB-436 cells at 2 uM for 2 days by immunoblot analysis; type: functional, cell-based; details: time 2.0 day
# MCF7 [10] = assay: Effect on human MCF7 cells assessed as increase in TET3 transcription by qRT-PCR analysis; type: functional, cell-based; how it was run: as §3
# MDA-MB-231 [11] = assay: Effect on human MDA-MB-231 cells assessed as increase in TET1 mRNA level by qRT-PCR analysis
# MCF7 [12] = assay: Effect on human MCF7 cells assessed as increase in TET1 transcription by qRT-PCR analysis; type: functional, cell-based; how it was run: as §3
# MDA-MB-436 [13] = assay: Antiproliferative activity in human MDA-MB-436 cells assessed as increase in C12FDG based fluorescent SA-beta-gal positive cells at 2 uM in presence of adriamycin by FACS analysis; type: functional, cell-based
# How it was run: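 Cells given 0.005 µg/ml adriamycin with or without 2 µM GSK343, or DMSO; SA-β-gal activity detected with C12FDG fluorescent substrate by flow cytometry, reported as percent positive cells. Mean ± SD.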
# MDA-MB-453 [14] = assay: Antiproliferative activity in human MDA-MB-453 cells assessed as increase in SA-beta-gal positive cells at 2 uM for 5 days by SA-beta-gal staining analysis; type: functional, cell-based; details: time 5.0 day; how it was run: as §4
# MCF7 [15] = assay: Cytotoxicity against human MCF7 cells assessed as increase in cell death at 10 uM for 2 days by Guava viacount assay; type: toxicity, cell-based; details: mcf7, 48 h, time 2 day; how it was run: as §2
# BT-474 [16] = assay: Cytotoxicity against human BT-474 cells at 0.5 to 2 uM for 2 days by Guava viacount assay; type: toxicity, cell-based; details: bt-474, 48 h, dose 0.5-2 µM, time 2 day; how it was run: as §2
# MCF7 [17] = assay: Induction of cell cycle arrest in human MCF7 cells assessed as accumulation of cells at S phase measured at 2 uM by BrdU/PI staining based flow cytometric analysis (reference value: 27.7%); type: functional
# MDA-MB-231 [18] = assay: Antiproliferative activity against human MDA-MB-231 cells assessed as downregulation of cyclin A by immunoblot analysis; type: functional, cell-based
# How it was run: (§5)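 Cells exposed to GSK343 at 2 µM (standard level unless stated otherwise), lysed and immunoblotted; α-tubulin and total H3 as loading controls.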
# MDA-MB-436 [19] = assay: Induction of apoptosis in human MDA-MB-436 cells assessed as decrease in accumulation of cells at S phase in presence of adriamycin by BrdU/PI-based cell cycle analysis; type: functional
# How it was run: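 Cell cycle by BrdU/PI staining and flow cytometry, giving G1, S and G2 fractions. Cells received 0.005 µg/ml adriamycin with or without 2 µM GSK343, or DMSO. Mean ± SD.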
# MDA-MB-231 [20] = assay: Effect on human MDA-MB-231 cells assessed as apoptotic phenotype by measuring increase in p53 expression level at 2 uM in presence of adriamycin by immunoblot analysis; type: functional, cell-based
# How it was run: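 Immunoblot of cell lysates after 0.05 µg/ml adriamycin alone, with 2 µM GSK343, or DMSO. α-Tubulin and total H3 used as loading controls.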
# MDA-MB-361 = assay: Cytotoxicity against human MDA-MB-361 cells assessed as increase in cell death at 10 uM for 2 days by Guava viacount assay; type: toxicity, cell-based; details: mda-mb-361, 48 h, time 2 day; how it was run: as §2
# MDA-MB-231 [21] = assay: Downregulation of E2F1 in human MDA-MB-231 cells at 2 uM for 2 days by immunoblot analysis; type: functional, cell-based; details: time 2.0 day
# MDA-MB-436 [22] = assay: In vivo activation of TET1 in Crl:NU-Foxn1-nu/nu mouse xenografted with human MDA-MB-436 cells at 5 mg/kg, ip in presence of adriamycin treated for 21 days; type: functional, organism-based; details: time 21.0 day
# MDA-MB-453 [23] = assay: Antiproliferative activity against human MDA-MB-453 cells assessed as increase in cell death at 10 uM for 2 days by Guava viacount assay; type: functional, cell-based; details: time 2.0 day; how it was run: as §2
# MDA-MB-453 [24] = assay: Antiproliferative activity against human MDA-MB-453 cells at 0.5 to 2 uM for 2 days by Guava viacount assay; type: functional, cell-based; details: dose 0.5-2 µM, time 2.0 day; how it was run: as §2
# MDA-MB-231 [25] = assay: Antiproliferative activity against human MDA-MB-231 cells assessed as increase in global H3K9me3 expression level by immunoblot analysis; type: functional, cell-based; how it was run: as §5
# MDA-MB-436 [26] = assay: Effect on human MDA-MB-436 cells assessed as increase in TET1 mRNA level by qRT-PCR analysis
# MCF7 [27] = assay: Upregulation of CDKN1A gene in human MCF7 cells at 2 uM by qRT-PCR analysis; type: functional, cell-based; how it was run: as §1
smiles,measurement,setting,value
CCCc1cc(C)[nH]c(=O)c1CNC(=O)c1cc(-c2ccnc(N3CCN(C)CC3)c2)cc2c1cnn2C(C)C,Activity,MDA-MB-436 [1],71.1%
same,Activity,BT-474 [2],inactive
same,Activity,SK-BR-3,Non-Toxic
same,Activity,MDA-MB-231 [3],Active
same,Activity,MCF7 [4],inactive
same,Activity,MDA-MB-231 [5],Active
same,Activity,MDA-MB-231 [6],Active
same,Activity,MDA-MB-231 [7],Active
same,Activity,MDA-MB-231 [8],Active
same,Activity,MDA-MB-436 [9],Active
same,Activity,MCF7 [10],inactive
same,Activity,MDA-MB-231 [11],Active
same,Activity,MCF7 [12],inactive
same,Activity,MDA-MB-436 [13],Active
same,Activity,MDA-MB-453 [14],Active
same,Activity,MCF7 [15],Non-Toxic
same,Activity,BT-474 [16],Non-Toxic
same,Activity,MCF7 [17],22.8%
same,Activity,MDA-MB-231 [18],Active
same,Activity,MDA-MB-436 [19],Active
same,Activity,MDA-MB-231 [20],Active
same,Activity,MDA-MB-361,Non-Toxic
same,Activity,MDA-MB-231 [21],Active
same,Activity,MDA-MB-436 [22],Active
same,Activity,MDA-MB-453 [23],Active
same,Activity,MDA-MB-453 [24],Active
same,Activity,MDA-MB-231 [25],Active
same,Activity,MDA-MB-436 [26],Active
same,Activity,MCF7 [27],inactive
